How the values were obtained:
CYP3A = CYP3A (Homo sapiens, UniProt P08684+P20815+P24462+Q9HB55); experiment: Inhibition of CYP3A in human liver microsomes assessed as substrate metabolite formation using testosterone as substrate preincubated with microsomes for 30 mins prior to substrate addition measured after 5 mins by LC-MS/MS analysis; type: ADME; details: probe testosterone
Summary of the method: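 HLM (16-donor pool) were preincubated 30 min with carfilzomib 0.01–10 µM before addition of midazolam or testosterone at about Km. Metabolite formation was measured by LC-MS/MS after 5 min, in duplicate, relative to 0.5% acetonitrile controls.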

Plasma [1] = experiment: Drug metabolism in plasma of iv dosed human patient with relapsed and refractory hematological malignancies assessed as morpholino-hPhe metabolite formation administered on days 1, 2, 8, 9, 15 and 16 of 28-day cycle over 2 to 10 mins by LC-MS/MS analysis; type: ADME, organism-based; details: in vivo
[2] = Plasma clearance in human patient with relapsed solid tumor at 20 mg/m'2, iv administered over 2 to 10 mins on days 1, 2, 8, 9, 15 and 16 of 28-day cycle measured on day 1 of cycle 1 by LC-MS/MS analysis; type: ADME, organism-based
Summary of the method: (§1)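 Patients with relapsed solid tumors (n=3) received carfilzomib IV at 20 mg/m2. Plasma was sampled on Days 1 and 16 of Cycle 1 before dosing, at end of administration, and at 5, 15, 30 min and 1, 2, 4 h after. Samples underwent solid phase extraction and LC-MS/MS with d10-carfilzomib internal standard over 0.100–200 ng/mL. Parameters were derived noncompartmentally (constant IV infusion model) from actual elapsed time from infusion start.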

[3] = AUC last in human patient with relapsed solid tumor at 20 mg/m'2, iv administered on days 1, 2, 8, 9, 15 and 16 of 28-day cycle over 2 to 10 mins measured on day 16 of cycle 1 by LC-MS/MS analysis; type: ADME, organism-based; set-up: route intravenous, time 0 - last; details: plasma; summary of the method: as §1
[4] = Cmax in human patient with relapsed solid tumor at 20 mg/m'2, iv administered on days 1, 2, 8, 9, 15 and 16 of 28-day cycle over 2 to 10 mins measured on day 16 of cycle 1 by LC-MS/MS analysis; type: ADME, organism-based; set-up: route intravenous; details: in vivo; summary of the method: as §1
Cytochrome P450 2C8 = biological target: T1, Cytochrome P450 2C8 (Homo sapiens, UniProt P10632); experiment: Drug metabolism in pooled human hepatocytes assessed as disapperance rate at 1 uM by LC-MS/MS analysis in presence of 30 uM CYP2C8 inhibitor montelukast; type: ADME, cell-based, Hepatocyte
T1 sequence (P10632 whole entry): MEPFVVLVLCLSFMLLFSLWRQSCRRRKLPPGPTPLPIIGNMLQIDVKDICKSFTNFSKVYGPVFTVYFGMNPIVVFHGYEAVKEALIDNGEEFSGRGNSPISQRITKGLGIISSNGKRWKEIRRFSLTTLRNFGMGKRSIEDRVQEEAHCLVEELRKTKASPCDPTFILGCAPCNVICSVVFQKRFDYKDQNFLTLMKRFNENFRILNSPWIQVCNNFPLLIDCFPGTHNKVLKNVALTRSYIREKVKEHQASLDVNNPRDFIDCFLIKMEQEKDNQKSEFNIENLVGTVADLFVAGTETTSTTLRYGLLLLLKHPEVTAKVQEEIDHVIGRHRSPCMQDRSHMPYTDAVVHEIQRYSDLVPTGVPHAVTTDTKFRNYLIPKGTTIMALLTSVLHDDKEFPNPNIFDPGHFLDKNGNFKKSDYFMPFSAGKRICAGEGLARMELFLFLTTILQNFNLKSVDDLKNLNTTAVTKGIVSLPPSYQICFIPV
Summary of the method: (§2)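 Pooled human hepatocytes in suspension (~0.5 x 10^6 viable cells/mL) were incubated with 1 µM carfilzomib at 37°C under 5% CO2, with or without isoform-selective CYP chemical inhibitors. Reactions were quenched with acetonitrile at 0, 15, 30, 60 and 120 min. Carfilzomib was quantified by non-validated LC-MS/MS after protein precipitation.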

Cytochrome P450 1A2 = biological target: T2, Cytochrome P450 1A2 (Homo sapiens, UniProt P05177); experiment: Drug metabolism in pooled human hepatocytes assessed as disapperance rate at 1 uM by LC-MS/MS analysis in presence of 30 uM CYP1A2 inhibitor furafylline; type: ADME, cell-based, Hepatocyte; summary of the method: as §2
T2 sequence (P05177 whole entry): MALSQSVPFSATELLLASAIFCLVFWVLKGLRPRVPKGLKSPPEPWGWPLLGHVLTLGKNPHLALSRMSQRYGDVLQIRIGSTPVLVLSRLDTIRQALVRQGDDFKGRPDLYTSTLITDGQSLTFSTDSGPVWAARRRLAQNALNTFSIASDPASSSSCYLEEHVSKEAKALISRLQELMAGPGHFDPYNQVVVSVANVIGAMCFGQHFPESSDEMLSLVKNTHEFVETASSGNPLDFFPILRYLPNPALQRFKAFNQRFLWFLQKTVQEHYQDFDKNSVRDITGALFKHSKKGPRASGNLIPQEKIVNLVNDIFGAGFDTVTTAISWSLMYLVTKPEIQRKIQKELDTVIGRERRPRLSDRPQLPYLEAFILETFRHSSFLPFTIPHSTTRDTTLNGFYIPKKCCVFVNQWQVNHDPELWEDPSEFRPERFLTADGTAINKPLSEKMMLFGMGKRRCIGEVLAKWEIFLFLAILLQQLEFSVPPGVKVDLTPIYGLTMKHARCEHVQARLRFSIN

[5] = Drug metabolism in pooled human hepatocytes assessed as disapperance rate at 1 uM by LC-MS/MS analysis; type: ADME, cell-based, Hepatocyte; summary of the method: as §2
Cytochrome P450 3A = Cytochrome P450 3A (Homo sapiens, UniProt P08684+P20815+Q9HB55+P24462); experiment: Time-dependent inhibition of CYP3A in human liver microsomes assessed as testosterone 6-hydroxylation using testosterone as substrate measured after 25-fold diution by LC-MS/MS analysis in presence of NADPH; type: ADME
Summary of the method: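 Pooled HLM (16 donors, mixed gender) preincubated in duplicate with carfilzomib 0, 0.5, 1, 3, 5 and 8 µM plus NADPH-generating system (1 mM NADP, 5 mM glucose-6-phosphate, 1 unit/mL G6PDH) for 0–30 min. Microsomal protein in preincubation: 2.5 mg/mL (testosterone) or 1.25 mg/mL (midazolam). Aliquots then diluted 25-fold into 50 mM potassium phosphate, 3 mM MgCl2, 1 mM EDTA, pH 7.4. Residual activity measured over 5 min with testosterone 200 µM or midazolam 40 µM plus NADPH-generating mixture, 37°C. KI and kinact derived.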

Hepatocyte = experiment: Cytotoxicity against human hepatocytes assessed as cell viability by MTT assay; type: cell-based
Summary of the method: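 MTT viability assay in cultured human hepatocytes from 3 donors after 3 days of carfilzomib exposure (0.1, 0.5, 2.5 µM) with daily medium and compound renewal. Solvent control was 0.08% DMSO.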

Plasma [6] = experiment: Drug metabolism in plasma of human multiple myeloma patient assessed as morpholino-hPhe-Leu-Phe-Leu-diol metabolite formation at 15 mg/m'2, iv administered as single dose measured within first 30 mins after end of drug infusion by LC-MS/MS analysis; type: ADME, organism-based; details: in vivo, 0.5 h
Summary of the method: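 Patients with multiple myeloma received a single 15 mg/m2 carfilzomib dose. Plasma was sampled pre-dose, at end of infusion, at 5, 15, 30 min and at 1, 1.5, 2, 4, 6, 24 h. Samples were protein-precipitated and analyzed by LC-MS/MS (metabolites 0.500–500 ng/mL) with deuterated internal standards.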

IC50 at 5 min (CYP3A): > 970 nM
Drug metabolism (Plasma [1]): metabolite_detected
clearance [2]: 2430 mL/min
AUC(0-t) [3]: 301 ng·h/mL
Cmax [4]: 3710 ng/mL
Drug metabolism (Cytochrome P450 2C8): 0.014 min⁻¹
Drug metabolism (Cytochrome P450 1A2): 0.016 min⁻¹
Drug metabolism [5]: 0.015 min⁻¹
inhibition (INH) (Cytochrome P450 3A): Active
Drug metabolism (Plasma [6]): metabolite_detected
Structure (SMILES): CC(C)C[C@H](NC(=O)[C@H](CCc1ccccc1)NC(=O)CN1CCOCC1)C(=O)N[C@@H](Cc1ccccc1)C(=O)N[C@@H](CC(C)C)C(=O)[C@@]1(C)CO1 [CARFILZOMIB]
Activity (Hepatocyte): Non-toxic
